In series [1] the target is T1, Muscarinic acetylcholine receptor M1 (Homo sapiens) (UniProt P11229).
T1 sequence (whole entry): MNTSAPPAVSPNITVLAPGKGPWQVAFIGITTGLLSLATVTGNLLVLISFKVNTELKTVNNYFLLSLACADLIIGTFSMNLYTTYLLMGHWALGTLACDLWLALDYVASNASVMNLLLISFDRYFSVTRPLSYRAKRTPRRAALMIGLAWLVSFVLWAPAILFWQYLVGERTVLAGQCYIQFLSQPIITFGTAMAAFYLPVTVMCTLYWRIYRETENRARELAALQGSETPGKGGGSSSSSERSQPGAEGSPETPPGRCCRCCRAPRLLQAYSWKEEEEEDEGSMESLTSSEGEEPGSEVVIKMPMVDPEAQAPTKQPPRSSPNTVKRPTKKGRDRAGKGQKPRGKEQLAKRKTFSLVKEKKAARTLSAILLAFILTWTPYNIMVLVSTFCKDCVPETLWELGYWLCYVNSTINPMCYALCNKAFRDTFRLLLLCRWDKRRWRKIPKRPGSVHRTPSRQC
Put plainly: Intrinsic activity at human muscarinic M1 receptor expressed in CHO cells assessed as intracellular calcium mobilization after 10 to 15 mins by FLIPR assay. The class given is functional, cell-based. The essentials: (§1)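 Human M1 mAChR stably expressed in CHO cells; agonist-induced intracellular Ca2+ mobilization read by fluorometric imaging plate reader (FLIPR).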
Background: Calcium flux is commonly read through the fluorescence of an indicator in the cells.

In series [2] the target is T2, Muscarinic acetylcholine receptor M4 (Homo sapiens, UniProt P08173).
T2 sequence (P08173 whole entry): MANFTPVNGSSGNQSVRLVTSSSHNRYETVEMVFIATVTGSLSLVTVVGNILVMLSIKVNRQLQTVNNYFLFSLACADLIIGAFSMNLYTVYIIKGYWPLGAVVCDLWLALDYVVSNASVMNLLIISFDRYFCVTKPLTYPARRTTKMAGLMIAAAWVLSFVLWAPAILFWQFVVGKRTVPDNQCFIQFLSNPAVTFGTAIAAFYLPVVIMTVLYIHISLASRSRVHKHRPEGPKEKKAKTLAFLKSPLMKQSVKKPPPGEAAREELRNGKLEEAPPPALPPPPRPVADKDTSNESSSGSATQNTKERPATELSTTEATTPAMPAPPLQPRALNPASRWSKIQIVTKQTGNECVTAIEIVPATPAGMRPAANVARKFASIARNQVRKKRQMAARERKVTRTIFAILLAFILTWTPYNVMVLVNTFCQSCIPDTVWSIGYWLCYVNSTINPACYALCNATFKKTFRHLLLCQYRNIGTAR
Put plainly: Agonist activity at human muscarinic M4 receptor expressed in CHO cells coexpressing Galpha16 subunit assessed as intracellular calcium mobilization after 10 to 15 mins by FLIPR assay. The class given is functional, cell-based.

The target of series [3] is Voltage-gated inwardly rectifying potassium channel KCNH2 (Homo sapiens, UniProt Q12809). Put plainly: Binding affinity to human ERG.
Sequence of Voltage-gated inwardly rectifying potassium channel KCNH2 (Q12809 whole entry): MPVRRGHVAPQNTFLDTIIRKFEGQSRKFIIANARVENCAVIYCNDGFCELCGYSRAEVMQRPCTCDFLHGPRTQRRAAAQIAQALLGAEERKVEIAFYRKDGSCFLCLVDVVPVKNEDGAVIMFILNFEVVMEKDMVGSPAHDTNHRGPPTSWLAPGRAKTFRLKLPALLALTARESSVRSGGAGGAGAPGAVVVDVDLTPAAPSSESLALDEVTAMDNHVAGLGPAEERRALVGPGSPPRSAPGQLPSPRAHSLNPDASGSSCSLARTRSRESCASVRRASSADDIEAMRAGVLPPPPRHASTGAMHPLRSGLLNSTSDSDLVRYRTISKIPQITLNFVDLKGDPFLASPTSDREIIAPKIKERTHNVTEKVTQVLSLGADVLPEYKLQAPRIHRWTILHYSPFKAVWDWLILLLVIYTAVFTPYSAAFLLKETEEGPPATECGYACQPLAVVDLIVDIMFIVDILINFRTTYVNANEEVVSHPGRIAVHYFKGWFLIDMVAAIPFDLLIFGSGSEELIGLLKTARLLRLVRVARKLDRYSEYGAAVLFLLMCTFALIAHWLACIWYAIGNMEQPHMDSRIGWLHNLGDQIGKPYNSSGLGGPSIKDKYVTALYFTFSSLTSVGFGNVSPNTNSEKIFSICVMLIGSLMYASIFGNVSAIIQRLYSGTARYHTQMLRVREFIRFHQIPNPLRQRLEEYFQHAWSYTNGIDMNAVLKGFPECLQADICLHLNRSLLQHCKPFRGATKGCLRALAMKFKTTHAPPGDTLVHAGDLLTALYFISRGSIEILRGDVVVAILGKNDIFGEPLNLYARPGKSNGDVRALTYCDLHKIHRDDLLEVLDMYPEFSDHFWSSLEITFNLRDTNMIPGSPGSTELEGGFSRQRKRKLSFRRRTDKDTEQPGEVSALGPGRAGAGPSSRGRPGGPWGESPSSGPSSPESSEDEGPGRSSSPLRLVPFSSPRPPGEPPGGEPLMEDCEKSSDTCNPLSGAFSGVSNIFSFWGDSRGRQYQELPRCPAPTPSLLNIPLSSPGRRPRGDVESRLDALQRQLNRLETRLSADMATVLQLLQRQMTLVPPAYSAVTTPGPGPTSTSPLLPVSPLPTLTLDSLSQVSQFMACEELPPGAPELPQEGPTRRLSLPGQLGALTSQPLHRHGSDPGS
Series [4] deals with T3, Muscarinic acetylcholine receptor M2 (Homo sapiens) (UniProt P08172).
T3 sequence (whole entry): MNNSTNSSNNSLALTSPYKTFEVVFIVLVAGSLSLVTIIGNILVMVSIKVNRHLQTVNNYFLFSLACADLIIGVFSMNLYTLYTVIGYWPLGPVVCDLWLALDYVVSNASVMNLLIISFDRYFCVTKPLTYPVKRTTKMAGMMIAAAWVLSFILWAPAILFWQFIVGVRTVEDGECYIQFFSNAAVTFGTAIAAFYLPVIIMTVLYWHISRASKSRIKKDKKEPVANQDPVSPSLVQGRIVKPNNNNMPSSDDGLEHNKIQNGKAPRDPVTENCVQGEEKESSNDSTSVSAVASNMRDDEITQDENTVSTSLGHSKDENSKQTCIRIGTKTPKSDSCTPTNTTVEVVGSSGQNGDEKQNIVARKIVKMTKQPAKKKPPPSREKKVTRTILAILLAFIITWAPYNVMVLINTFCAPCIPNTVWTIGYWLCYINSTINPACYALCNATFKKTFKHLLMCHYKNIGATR
Kind of series: Intrinsic activity at human muscarinic M2 receptor expressed in CHO cells coexpressing Galpha16 subunit assessed as intracellular calcium mobilization after 10 to 15 mins by FLIPR assay. The class given is functional, cell-based.

Series [5] deals with T4, Muscarinic acetylcholine receptor M3 (Homo sapiens, UniProt P20309). Kind of series: Intrinsic activity at human muscarinic M3 receptor expressed in CHO cells assessed as intracellular calcium mobilization after 10 to 15 mins by FLIPR assay. The series is classed as functional, cell-based.
Target sequence in this assay (P20309 whole entry, looked up): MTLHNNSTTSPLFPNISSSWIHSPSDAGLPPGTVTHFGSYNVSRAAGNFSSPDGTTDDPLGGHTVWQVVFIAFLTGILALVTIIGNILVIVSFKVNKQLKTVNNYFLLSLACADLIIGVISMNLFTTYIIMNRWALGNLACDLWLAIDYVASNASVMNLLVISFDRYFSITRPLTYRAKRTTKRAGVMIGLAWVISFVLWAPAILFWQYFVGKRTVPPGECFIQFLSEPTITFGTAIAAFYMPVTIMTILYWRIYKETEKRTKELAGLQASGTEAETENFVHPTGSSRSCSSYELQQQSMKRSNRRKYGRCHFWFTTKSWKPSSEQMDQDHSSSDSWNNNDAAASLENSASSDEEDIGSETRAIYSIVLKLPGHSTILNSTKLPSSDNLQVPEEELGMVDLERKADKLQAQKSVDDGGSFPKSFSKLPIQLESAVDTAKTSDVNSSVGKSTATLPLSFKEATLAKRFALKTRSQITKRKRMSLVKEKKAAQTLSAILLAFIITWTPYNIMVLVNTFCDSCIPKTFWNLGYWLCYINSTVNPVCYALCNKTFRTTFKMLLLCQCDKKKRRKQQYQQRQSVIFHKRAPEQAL
Series [6] deals with T5, Muscarinic acetylcholine receptor M4 (Homo sapiens) (UniProt P08173).
T5 sequence (whole entry): T2 sequence (P08173 whole entry)
Put plainly: Intrinsic activity at human muscarinic M4 receptor expressed in CHO cells coexpressing Galpha16 subunit assessed as intracellular calcium mobilization after 10 to 15 mins by FLIPR assay. The series is classed as functional, cell-based.

Series [7] is described as follows: Ratio of drug level in brain to blood in rat at 3 mg/kg, po. The series is classed as ADME, organism-based. On the set-up: dose 3 mg/kg, route oral.
The test system of series [8] is Rattus norvegicus. Put plainly: Increase in neuronal firing rate in Sprague-Dawley rat hippocampal CA1 region at 1 mg/kg, iv. The series is classed as functional. The essentials: (§2)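 Rat hippocampal CA1 neuronal cell firing rate recorded after iv dosing at 0.3 or 1 mg/kg. Where used, scopolamine was given at 3 mg/kg ip […] before the iv dose. Statistics by repeated measures ANOVA.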

Series [9] deals with Rattus norvegicus. Put plainly: Increase in neuronal firing rate in Sprague-Dawley rat hippocampal CA1 region at 0.3 mg/kg, iv. The class given is functional, organism-based. On the set-up: dose 0.3 mg/kg. The essentials:
as §2

The test system of series [10] is Rattus norvegicus. Kind of series: Increase in neuronal firing rate in Sprague-Dawley rat hippocampal CA1 region at 1 mg/kg, iv pretreated with 3 mg/kg, ip mAChR antagonist scopolamine for 10 mins. The class given is functional, organism-based.
Series [11] relates to Rattus norvegicus. Kind of series: Antidementia activity against scopolamine-induced amnesia in Wistar rat assessed as improvement in recall latency to transfer from bright to dark compartment administered orally 2 hrs before scopolamine challenge measured after 24 hrs post training by passive avoidance test. The class given is functional, organism-based. In a few lines: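 Rat passive avoidance task with scopolamine (0.8 mg/kg) given to induce amnesia. Test agent dosed orally at 1, 3 and 10 mg/kg. Groups compared with vehicle-treated controls and with scopolamine alone.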

Series [12] addresses T6, Muscarinic acetylcholine receptor M1 (Homo sapiens, UniProt P11229).
T6 sequence (P11229 whole entry): T1 sequence (whole entry)
Kind of series: Agonist activity at human muscarinic M1 receptor expressed in CHO cells assessed as intracellular calcium mobilization after 10 to 15 mins by FLIPR assay. The series is classed as functional, cell-based. The essentials: as §1

Series [13] has as its target T7, Muscarinic acetylcholine receptor M2 (Homo sapiens, UniProt P08172).
T7 sequence (P08172 whole entry): T3 sequence (whole entry)
Put plainly: Agonist activity at human muscarinic M2 receptor expressed in CHO cells coexpressing Galpha16 subunit assessed as intracellular calcium mobilization after 10 to 15 mins by FLIPR assay. The series is classed as functional, cell-based.

Series [14] addresses T4, Muscarinic acetylcholine receptor M3. Put plainly: Agonist activity at human muscarinic M3 receptor expressed in CHO cells assessed as intracellular calcium mobilization after 10 to 15 mins by FLIPR assay. The class given is functional, cell-based.
Target sequence in this assay (P20309 whole entry): as the sequence (P20309 whole entry, looked up) above
Series [15] can be described thus: Half life in rat at 3 mg/kg, po. The series is classed as ADME, organism-based. On the set-up: dose 3 mg/kg, route oral. The note with it: in vivo.
The target of series [16] is T8, 5-hydroxytryptamine receptor 1A (Homo sapiens, UniProt P08908).
T8 sequence (P08908 whole entry): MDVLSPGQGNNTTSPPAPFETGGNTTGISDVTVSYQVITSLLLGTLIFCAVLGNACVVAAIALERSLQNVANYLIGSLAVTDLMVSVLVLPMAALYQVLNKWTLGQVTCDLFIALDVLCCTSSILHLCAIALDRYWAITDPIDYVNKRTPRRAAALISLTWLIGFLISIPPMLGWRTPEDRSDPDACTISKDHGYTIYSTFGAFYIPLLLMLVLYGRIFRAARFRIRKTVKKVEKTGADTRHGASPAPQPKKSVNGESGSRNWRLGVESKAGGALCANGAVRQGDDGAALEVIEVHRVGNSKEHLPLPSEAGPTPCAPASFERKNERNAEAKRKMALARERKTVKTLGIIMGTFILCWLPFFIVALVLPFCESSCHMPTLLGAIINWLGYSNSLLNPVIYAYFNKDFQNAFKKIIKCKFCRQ
Put plainly: Activity at 5HT1A receptor.

The target in series [17] is 5-hydroxytryptamine receptor 2A (Homo sapiens, UniProt P28223). Put plainly: Binding affinity to 5HT2A receptor.
Sequence of 5-hydroxytryptamine receptor 2A (P28223 whole entry): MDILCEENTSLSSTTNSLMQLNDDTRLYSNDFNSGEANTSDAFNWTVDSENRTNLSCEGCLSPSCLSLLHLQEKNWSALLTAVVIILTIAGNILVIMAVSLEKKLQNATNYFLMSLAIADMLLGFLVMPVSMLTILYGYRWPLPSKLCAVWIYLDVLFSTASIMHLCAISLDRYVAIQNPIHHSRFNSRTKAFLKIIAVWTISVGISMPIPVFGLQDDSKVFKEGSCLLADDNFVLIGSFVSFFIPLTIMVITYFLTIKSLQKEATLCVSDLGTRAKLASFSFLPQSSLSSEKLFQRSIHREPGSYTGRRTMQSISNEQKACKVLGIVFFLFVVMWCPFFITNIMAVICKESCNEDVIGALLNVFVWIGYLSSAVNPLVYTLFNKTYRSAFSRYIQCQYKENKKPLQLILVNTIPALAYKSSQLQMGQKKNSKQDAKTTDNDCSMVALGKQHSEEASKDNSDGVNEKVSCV
Another series addresses D(2) dopamine receptor (Homo sapiens, UniProt P14416). Put plainly: Binding affinity to dopamine D2 receptor.
For the next series, the target named is D(3) dopamine receptor (Homo sapiens, UniProt P35462). Kind of series: Binding affinity to dopamine D3 receptor.
Sequence of D(3) dopamine receptor (P35462 whole entry): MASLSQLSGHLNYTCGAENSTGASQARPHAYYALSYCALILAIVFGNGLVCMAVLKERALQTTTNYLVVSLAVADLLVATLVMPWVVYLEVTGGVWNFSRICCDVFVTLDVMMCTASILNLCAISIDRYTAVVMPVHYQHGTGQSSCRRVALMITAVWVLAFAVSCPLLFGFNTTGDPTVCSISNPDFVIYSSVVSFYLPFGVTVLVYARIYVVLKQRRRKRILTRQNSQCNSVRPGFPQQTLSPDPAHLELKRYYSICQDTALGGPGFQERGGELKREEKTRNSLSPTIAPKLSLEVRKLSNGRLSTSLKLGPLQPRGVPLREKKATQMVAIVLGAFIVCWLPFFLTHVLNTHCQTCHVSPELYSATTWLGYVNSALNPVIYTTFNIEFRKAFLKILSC
Series [18] has as its target T9, Muscarinic acetylcholine receptor M5 (Homo sapiens, UniProt P08912).
T9 sequence (P08912 whole entry): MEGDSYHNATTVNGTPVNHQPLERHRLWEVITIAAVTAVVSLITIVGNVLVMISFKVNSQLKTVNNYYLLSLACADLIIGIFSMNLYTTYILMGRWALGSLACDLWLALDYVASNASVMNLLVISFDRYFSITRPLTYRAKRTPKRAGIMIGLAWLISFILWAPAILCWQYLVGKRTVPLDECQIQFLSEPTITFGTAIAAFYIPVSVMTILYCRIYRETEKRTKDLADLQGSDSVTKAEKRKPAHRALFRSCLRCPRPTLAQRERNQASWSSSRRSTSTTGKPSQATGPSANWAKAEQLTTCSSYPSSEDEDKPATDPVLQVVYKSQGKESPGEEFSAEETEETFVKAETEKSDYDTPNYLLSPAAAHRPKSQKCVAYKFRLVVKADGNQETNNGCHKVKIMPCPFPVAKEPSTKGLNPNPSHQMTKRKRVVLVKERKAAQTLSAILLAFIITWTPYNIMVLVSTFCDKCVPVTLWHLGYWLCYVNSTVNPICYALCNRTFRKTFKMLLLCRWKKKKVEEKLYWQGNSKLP
Put plainly: Agonist activity at human muscarinic M5 receptor expressed in CHO cells assessed as intracellular calcium mobilization after 10 to 15 mins by FLIPR assay. The series is classed as functional, cell-based.

In the next series the test system is Liver microsomes. Kind of series: Intrinsic clearance in human liver microsomes. The series is classed as ADME, Microsome. A general note: Liver microsomes are a subcellular fraction often used to study metabolism.
Series [19] is described as follows: Blood clearance in rat at 1 mg/kg, iv. The series is classed as ADME, organism-based. Also noted: dose 1 mg/kg, route intravenous.
A short description of series [20]: Half life in rat at 1 mg/kg, iv. The series is classed as ADME, organism-based. On the set-up: dose 1 mg/kg, route intravenous. The note with it: in vivo.

Activity calls are given as the source filed them. No cut-off for these calls is given here.

Sequence of D(2) dopamine receptor (P14416 whole entry): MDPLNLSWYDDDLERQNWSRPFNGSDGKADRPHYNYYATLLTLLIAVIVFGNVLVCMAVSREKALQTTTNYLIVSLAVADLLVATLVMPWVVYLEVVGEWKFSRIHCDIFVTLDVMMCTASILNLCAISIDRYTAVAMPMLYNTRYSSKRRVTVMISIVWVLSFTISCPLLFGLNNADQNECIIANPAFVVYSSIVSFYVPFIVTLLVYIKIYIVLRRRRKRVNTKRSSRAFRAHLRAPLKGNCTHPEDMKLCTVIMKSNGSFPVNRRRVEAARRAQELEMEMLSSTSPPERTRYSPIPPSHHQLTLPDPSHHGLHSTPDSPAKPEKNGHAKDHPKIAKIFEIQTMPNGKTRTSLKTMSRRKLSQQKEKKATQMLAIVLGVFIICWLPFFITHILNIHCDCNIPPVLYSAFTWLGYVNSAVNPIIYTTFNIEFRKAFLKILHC

One may read the EC50 as the midpoint of the concentration-response curve. As a reminder, the IC50 is the concentration needed to halve the response being measured. Lower therefore signals greater potency in that assay. As usually defined, the Kp is tissue or fluid exposure divided by exposure in the circulation. Take `Cc1cc2c(cc1F)[nH]c(=O)n2C1CCN(C2CCOCC2)CC1`: the Intrinsic activity was determined as 94% in series [1], 71% in series [4], 58% in series [5] and 71% in series [6]. Also, the EC50 in series [2] is 0.501 µM. Also, in series [3], the IC50 is 12.6 µM. The Kp in series [7] was determined as 0.6. In the series with Rattus norvegicus [8], the “fold change (FC)” value was 3. The outcome with Rattus norvegicus [9] and in the series with Rattus norvegicus [10] was inactive. Besides, the Activity result in the series on Rattus norvegicus [11] was “Dose-dependent effect”.
The half-life is the time in which the quantity being followed falls by half. Read a high half-life as slow decline. For `Cc1ccc2[nH]c(=O)n(C3CCN(C4CCOCC4)CC3)c2c1`, the EC50 is 0.00501 µM in series [12], 0.631 µM in [13], 3.98 µM in [14] and 0.631 µM in [2]. The Intrinsic activity in series [1] was 92%; in [4], 71%; in series [5] it was 72%; in series [6] it was 68%. Besides, the IC50 in series [3] was 25.1 µM. Further, in series [15], the half-life was 2.6 h. In [7], the Kp amounted to 0.6.
As a reminder, the Ki is a dissociation constant, usually derived from enzyme kinetics or from competition with a known ligand. As to `O=c1[nH]c2ccccc2n1C1CCN(CCCOc2ccc(F)cc2)CC1`, the EC50 in [12] is 0.398 µM; in series [13] it was above 25.1 µM; in series [14], above 25.1 µM; in series [2], above 25.1 µM; in series [16], 0.0501 µM. Further, the Intrinsic activity in series [1] stood at 86%. The figures for the Ki (in series [17]; on D(2) dopamine receptor; at D(3) dopamine receptor) were 0.00316 µM, 0.000501 µM and 0.00126 µM, respectively. The compound further showed an IC50 in series [3] of 0.0794 µM.
What is called clearance is the volume of plasma or blood freed of the substance per unit of time. High values mean efficient removal, low ones inefficient removal. Consider `O=c1[nH]c2ccccc2n1C1CCN(C2CCOCC2)CC1`, for which the values for the Intrinsic activity in series [1], in [4] and in [6] were 101%, 88% and 77%, respectively. In addition, the EC50 in series [14] and in [18] was above 10 µM in each case. The same compound displayed a CLH with Liver microsomes of 0.5 mL/min/g. This compound also returned a clearance in series [19] of 4.08 L/h/kg. The compound further showed a half-life in [20] of 0.5 h.

Source of the values: ChEMBL document CHEMBL2146410, “Novel N-Substituted Benzimidazolones as Potent, Selective, CNS-Penetrant, and Orally Active M1 mAChR Agonists” (ACS Med Chem Lett, 2010).
